Measurements from different studies.
Compare with care: the assays were run in different laboratories.
Target: Muscarinic acetylcholine receptor M1 (CHRM1, Homo sapiens, UniProt P11229)
Tested at: 10 µM
One construct used (P11229 1-460): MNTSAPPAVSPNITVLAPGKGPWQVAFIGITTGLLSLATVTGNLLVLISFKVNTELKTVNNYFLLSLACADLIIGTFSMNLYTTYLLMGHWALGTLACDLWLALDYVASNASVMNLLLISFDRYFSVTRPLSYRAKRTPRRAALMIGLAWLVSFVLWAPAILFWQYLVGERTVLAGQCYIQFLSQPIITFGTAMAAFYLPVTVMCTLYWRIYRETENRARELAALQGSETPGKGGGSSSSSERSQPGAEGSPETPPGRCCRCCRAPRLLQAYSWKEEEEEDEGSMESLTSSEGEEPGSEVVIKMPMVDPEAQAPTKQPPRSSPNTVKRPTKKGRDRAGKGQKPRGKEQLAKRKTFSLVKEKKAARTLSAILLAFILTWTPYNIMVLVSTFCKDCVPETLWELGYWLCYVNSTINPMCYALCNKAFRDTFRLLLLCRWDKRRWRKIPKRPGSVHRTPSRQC

SMILES | observed | technique | inhibition
C[C@H](C(=O)N[C@H]1COc2ccccc2[C@@H]1S(C)(=O)=O)c1ccc(F)cc1 | cell-free assay |  | -7%
COc1ccc2cc(OCC3(C(=O)O)CN(C(=O)c4ccc(F)cc4)C3)ccc2c1 | ligand displacement |  | -0.03%
CN1CC[C@]2(C)c3cc(OC(=O)Nc4ccccc4)ccc3N(C)[C@H]12 | ligand displacement | radioligand | 0%
CC(C)N1CCC[C@H]1CNC(=O)c1cn(C2CCCC2)c(=O)c2c1c1ccccc1n2C | ligand displacement | radioligand | -1%
CCN(CC)CCCC[C@H](NC(=O)[C@H](CC(C)C)NC(=O)[C@H](C)NC(=O)[C@H](Cc1ccccc1)NC(=O)c1ccc(C(C)(C)C)cc1)C(=O)N[C@@H](CO)C(=O)OC | ligand displacement | radioligand | 1%
COCc1c(-c2cc3cc(C)cc(OC)c3s2)c2c(N)ncnn2c1CN1CCNC(=O)C1 | ligand displacement | radioligand | 6%
c1ccc(C(NCCNC(c2ccccc2)c2ccccc2)c2ccccc2)cc1 | cell-free assay |  | 21%
CS(=O)(=O)c1cc(C2(NC(=O)c3cncc4c3cnn4-c3ccc(F)cc3)CC2)ccn1 | cell-free assay |  | -14.8%
Clc1ccc2c(C3CCN(CCc4c[nH]c5ccccc45)CC3)c[nH]c2c1 | ligand displacement | radioligand | 31%
